Source: ChEMBL document CHEMBL4619801, “Discovery of Phthalazinone Derivatives as Novel Hepatitis B Virus Capsid Inhibitors” (J Med Chem, 2020)

Key:
[1] = Retention time of the compound by […]; assay type: physicochemical
[2] = Drug metabolism in mouse liver microsomes assessed as compound level by measuring UV-area of metabolite-M2 at 3 uM in presence of NADPH incubated for 60 mins by UPLC-UV/QTOF MS analysis; assay type: ADME, Microsome; settings: 1 h
In short: (§1)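 Each incubation held liver microsomes (human, monkey, dog, rat or mouse) at 0.5 mg/mL with 3.0 μM compound in 100 mM potassium phosphate, pH 7.4. After 3 min prewarming at 37 °C, the reaction was started with 1 mM NADPH. It was stopped at 60 min with ice-cold acetonitrile. Parent remaining and metabolites were judged from relative UV area.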

[3] = Drug metabolism in human liver microsomes assessed as compound level by measuring UV-area of metabolite-M1 at 3 uM in presence of NADPH incubated for 60 mins by UPLC-UV/QTOF MS analysis; assay type: ADME, Microsome; settings: 1 h; in short: as §1
[4] = Drug metabolism in dog liver microsomes assessed as compound level by measuring UV-area at 3 uM in presence of NADPH incubated for 60 mins by UPLC-UV/QTOF MS analysis; assay type: ADME, Canis lupus familiaris, Microsome; settings: 1 h; in short: as §1
[5] = Drug metabolism in dog liver microsomes at 3 uM in presence of NADPH incubated for 60 mins by UPLC-UV/QTOF MS analysis relative to control; assay type: ADME, Canis lupus familiaris, Microsome; settings: read-out: Drug metabolism; in short: as §1
[6] = Drug level in Sprague-Dawley rat liver at 20 mg/kg, po dosed as single administration measured up to 24 hrs; assay type: ADME, organism-based; settings: in vivo
[7] = Toxicity in human HepG2.2.15 cells; assay type: cell-based, HepG2 2.2.15
In short: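 HepG2.2.15 cells seeded at 4 × 10³ cells/well and exposed to a range of compound concentrations for 8 days. MTT (final 2.5 mg/mL) was added for 1 h at 37 °C, then cells were lysed in 10% SDS/50% DMF, pH 7.2. OD was read at 570 nm and % cell death calculated. CC50 is the mean ± SD of at least two independent determinations.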

[8] = Drug metabolism in human liver microsomes at 3 uM in presence of NADPH incubated for 60 mins by UPLC-UV/QTOF MS analysis relative to control; assay type: ADME, Microsome; settings: read-out: Drug metabolism; in short: as §1
[9] = Tmax in Sprague-Dawley rat at 20 mg/kg, po dosed as single administration; assay type: ADME, organism-based; settings: in vivo
[10] = AUC (0 to t) in Sprague-Dawley rat at 20 mg/kg, po dosed as single administration; assay type: ADME, organism-based; settings: in vivo
[11] = Drug metabolism in monkey liver microsomes assessed as compound level by measuring UV-area at 3 uM in presence of NADPH incubated for 60 mins by UPLC-UV/QTOF MS analysis; assay type: ADME, Macaca mulatta, Microsome; settings: rhesus monkey, 1 h; in short: as §1
[12] = Drug metabolism in human liver microsomes assessed as compound level by measuring LC-MS area at 3 uM in presence of NADPH incubated for 60 mins by UPLC-UV/QTOF MS analysis; assay type: ADME, Microsome; settings: 1 h; in short: as §1
[13] = Drug metabolism in human liver microsomes assessed as compound level by measuring UV-area at 3 uM in presence of NADPH incubated for 60 mins by UPLC-UV/QTOF MS analysis; assay type: ADME, Microsome; settings: 1 h; in short: as §1
[14] = Drug metabolism in monkey liver microsomes assessed as compound level by measuring LC-MS area of metabolite-M1 at 3 uM in presence of NADPH incubated for 60 mins by UPLC-UV/QTOF MS analysis; assay type: ADME, Macaca mulatta, Microsome; settings: rhesus monkey, 1 h; in short: as §1
[15] = Half life in Sprague-Dawley rat at 2 mg/kg, iv dosed as single administration; assay type: ADME, organism-based; settings: in vivo
[16] = Drug metabolism in mouse liver microsomes assessed as compound level by measuring LC-MS area of metabolite-M1 at 3 uM in presence of NADPH incubated for 60 mins by UPLC-UV/QTOF MS analysis; assay type: ADME, Microsome; settings: 1 h; in short: as §1
[17] = Drug metabolism in mouse liver microsomes at 3 uM in presence of NADPH incubated for 60 mins by UPLC-UV/QTOF MS analysis relative to control; assay type: ADME, Microsome; in short: as §1
[18] = Drug metabolism in mouse liver microsomes assessed as compound level by measuring LC-MS area at 3 uM in presence of NADPH incubated for 60 mins by UPLC-UV/QTOF MS analysis; assay type: ADME, Microsome; settings: 1 h; in short: as §1
[19] = Cmax in Sprague-Dawley rat at 20 mg/kg, po dosed as single administration; assay type: ADME, organism-based; design: dose 20 mg/kg, route oral; settings: in vivo
Hepatitis B virus = assay: Antiviral activity against Hepatitis B virus assessed as reduction in HBV DNA-free capsid formation; assay type: functional, organism-based
[20] = Drug metabolism in dog liver microsomes assessed as compound level by measuring LC-MS area at 3 uM in presence of NADPH incubated for 60 mins by UPLC-UV/QTOF MS analysis; assay type: ADME, Canis lupus familiaris, Microsome; settings: 1 h; in short: as §1
[21] = Drug metabolism in rat liver microsomes assessed as compound level by measuring UV-area at 3 uM in presence of NADPH incubated for 60 mins by UPLC-UV/QTOF MS analysis; assay type: ADME, Microsome; settings: 1 h; in short: as §1
[22] = Drug metabolism in monkey liver microsomes assessed as compound level by measuring LC-MS area at 3 uM in presence of NADPH incubated for 60 mins by UPLC-UV/QTOF MS analysis; assay type: ADME, Macaca mulatta, Microsome; settings: rhesus monkey, 1 h; in short: as §1
[23] = Drug metabolism in rat liver microsomes assessed as compound level by measuring UV-area of metabolite-M1 at 3 uM in presence of NADPH incubated for 60 mins by UPLC-UV/QTOF MS analysis; assay type: ADME, Microsome; settings: 1 h; in short: as §1
[24] = Drug metabolism in rat liver microsomes assessed as compound level by measuring LC-MS area at 3 uM in presence of NADPH incubated for 60 mins by UPLC-UV/QTOF MS analysis; assay type: ADME, Microsome; settings: 1 h; in short: as §1
[25] = Oral bioavailability in Sprague-Dawley rat at 20 mg/kg dosed as single administration; assay type: ADME, organism-based; settings: in vivo
[26] = Drug metabolism in mouse liver microsomes assessed as compound level by measuring UV-area of metabolite-M1 at 3 uM in presence of NADPH incubated for 60 mins by UPLC-UV/QTOF MS analysis; assay type: ADME, Microsome; settings: 1 h; in short: as §1
[27] = Drug metabolism in mouse liver microsomes assessed as compound level by measuring LC-MS area of metabolite-M2 at 3 uM in presence of NADPH incubated for 60 mins by UPLC-UV/QTOF MS analysis; assay type: ADME, Microsome; settings: 1 h; in short: as §1
[28] = Drug metabolism in monkey liver microsomes at 3 uM in presence of NADPH incubated for 60 mins by UPLC-UV/QTOF MS analysis relative to control; assay type: ADME, Macaca mulatta, Microsome; settings: rhesus monkey, read-out: Drug metabolism; in short: as §1
[29] = Drug metabolism in dog liver microsomes assessed as compound level by measuring LC-MS area of metabolite-M1 at 3 uM in presence of NADPH incubated for 60 mins by UPLC-UV/QTOF MS analysis; assay type: ADME, Canis lupus familiaris, Microsome; settings: 1 h; in short: as §1
[30] = Drug metabolism in monkey liver microsomes assessed as compound level by measuring UV-area of metabolite-M1 at 3 uM in presence of NADPH incubated for 60 mins by UPLC-UV/QTOF MS analysis; assay type: ADME, Macaca mulatta, Microsome; settings: rhesus monkey, 1 h; in short: as §1
[31] = Half life in Sprague-Dawley rat at 20 mg/kg, po dosed as single administration; assay type: ADME, organism-based; settings: in vivo
[32] = AUC (0 to t) in Sprague-Dawley rat at 2 mg/kg, iv dosed as single administration; assay type: ADME, organism-based; settings: in vivo
[33] = Drug metabolism in rat liver microsomes assessed as compound level by measuring LC-MS area of metabolite-M1 at 3 uM in presence of NADPH incubated for 60 mins by UPLC-UV/QTOF MS analysis; assay type: ADME, Microsome; settings: 1 h; in short: as §1

Cc1cc(-c2ccc(F)nc2F)nn(Cc2ccc(Cl)cc2)c1=O
Retention_time [1]: 7.3 min | Activity [2]: 15.4 ×10³ No_unit | Activity [3]: 51.3 ×10³ No_unit | Activity [4]: 26.3 ×10³ No_unit | metabolised at 1 h, 3 µM [5]: 79% | Drug uptake [6]: Not Active | CC50 [7]: 90.6 µM | metabolised at 1 h, 3 µM [8]: 34% | Tmax [9]: 0.25 h | AUC(0-t) [10]: 1100 ng·h/mL | Activity [11]: 34.1 ×10³ No_unit | Activity [12]: 13.5 ×10³ No_unit | Activity [13]: 82 ×10³ No_unit | Activity [14]: 8.3 ×10³ No_unit | t1/2 [15]: 2.03 h | Activity [16]: 10.3 ×10³ No_unit | metabolised at 1 h, 3 µM [17]: > 95% | Activity [18]: 1 ×10³ No_unit | Cmax [19]: 352 ng/mL | IC50 (Hepatitis B virus): 0.087 µM | Activity [20]: 3.09 ×10³ No_unit | Activity [21]: 44.8 ×10³ No_unit | Activity [22]: 5.42 ×10³ No_unit | Activity [23]: 56.7 ×10³ No_unit | Activity [24]: 7.4 ×10³ No_unit | bioavailability [25]: 25.3% | Activity [26]: 117 ×10³ No_unit | Activity [27]: 0.79 ×10³ No_unit | metabolised at 1 h, 3 µM [28]: 73% | Activity [29]: 5.97 ×10³ No_unit | Activity [30]: 113 ×10³ No_unit | half-life [31]: 2.96 h | AUC(0-t) [32]: 428 ng·h/mL | Activity [33]: 3.05 ×10³ No_unit
